Compound activity from PubChem.
iPSC survival up: increases survival of single human iPS cells | hiPSC single-cell survival, ATPlite luminescence; 100% = ROCK inhibitor wells, 0% = DMSO | actives 0.044% (n = 360,000) | survival enhancement, % at 20 µM; in the data active means survival enhancement above about 18%;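 further: cells exposed to compounds for 16 hours before the ATP read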
GRIN3A LBD mod: modulates the human NR3A ligand-binding domain; NR3A LBD differential scanning fluorimetry, Tm shift; 0% = protein alone, 100% = glycine-bound protein; Tm shift relative to glycine control, % at 25 µM; actives 2.5% (n = 340,000); AID 1259313;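 active means melting temperature shift of at least 10% of the positive control shift, at one fixed dose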
Cardio protect: myocardial damage modulation in H9c2 cells. H9c2 cardiomyocytes, H2O2 injury protection, ATPLite, 2 h. protection from H2O2 cell death, % at 20 µM. actives 0.63% (n = 360,000). AID 588492;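 active means compounds giving at least 50% protection of heart cells from peroxide-induced death in the single-dose screen, raw or plate-pattern-corrected value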
FAS TE block: FAS thioesterase (human) inhibition | P49327 | recombinant FAS-TE, OMFH fluorogenic substrate, fluorescence endpoint | inhibition, % at 15 µM | actives 0.67% (n = 360,000);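 active means compounds whose normalised, plate-corrected inhibition of enzyme fluorescence in the single-dose primary screen is 50% or more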
Arrestin-AP2 inh: blocks beta-arrestin peptide binding to AP2 adaptin. FITC-arrestin peptide / GST-AP2 beads, flow cytometry; AP2 beta2 appendage carries R879A mutation. inhibition, % at 10 µM. actives 0.31% (n = 340,000);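 active means inhibition above a set limit, near 3 SD of compounds lacking own fluorescence, cut at about 54% in these data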
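Material – GST-tagged AP2 beta2-adaptin appendage (R879A) on 4 µm glutathione beads · Probe or stimulus – fluorescein-tagged arrestin peptide at 50 nM final · Timing – 12 min plus 1 h, RT · Detection – bead flow cytometry, FITC channel · Read-out basis – inhibition as reduced fluorescein signal on beads, percent · Medium – PBS plus Tween 20 (0.05%) and BSA (0.1%)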
SENP1 FRET inh: inhibitors of human SENP1 SUMO protease catalytic domain; Q9P0U3; recombinant SENP1 catalytic domain, CyPet-SUMO1-YPet FRET cleavage; inhibition, % at 10 µM; actives 0.21% (n = 360,000);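 active means inhibition at least 30% at 10 µM, raw YFP signal under a set limit, fluorescence ratio 0.5 to 1.5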
Target sequence (Q9P0U3 419-644 limits assumed): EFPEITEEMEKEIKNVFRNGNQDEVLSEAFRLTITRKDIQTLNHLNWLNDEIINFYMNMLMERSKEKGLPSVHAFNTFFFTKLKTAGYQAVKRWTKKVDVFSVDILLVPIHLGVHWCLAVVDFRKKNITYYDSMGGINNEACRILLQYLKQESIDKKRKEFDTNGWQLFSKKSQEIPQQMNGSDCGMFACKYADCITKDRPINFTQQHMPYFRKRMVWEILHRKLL
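Material – human SENP1 catalytic domain · Input – SENP1 enzyme, 20 pM final · Compound dosing – single concentration of 10 µM compound, 0.5% DMSO final · Timing – enzyme reaction for 50 min at room temperature, dark · Measured by – FRET fluorescence in CFP and YFP emission channels · Control set – no-enzyme wells low, DMSO-plus-enzyme wells high control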
Numbers stand for hits; n = inactive; x = no result given. Rows were chosen to be rich in hits. Some 4% of all compounds tested hit in one or more screens of this group.

SMILES	iPSC survival up	GRIN3A LBD mod	Cardio protect	FAS TE block	Arrestin-AP2 inh	SENP1 FRET inh
O=C(CNc1ccc(F)cc1Cl)Nc1cccc(S(=O)(=O)N2CCCCC2)c1	n	13	n	n	n	n
Cc1cc(C)cc(OCC(=O)Nc2cccc(-c3nnc(-c4ccco4)o3)c2)c1	n	n	54	n	n	n
COc1ccc(C(=O)N/N=C/c2ccc(OC)c(COc3ccccc3)c2)cc1	n	n	n	n	n	n
CCCNC(=O)c1oc2ccc3c(c2c1C)C(=O)CC(C)(C)O3	n	633	n	n	n	n
CC(=O)N1CCN(C(=O)COC(=O)/C=C/c2ccccc2[N+](=O)[O-])CC1	n	n	n	n	n	n
NS(=O)(=O)c1ccc(-c2ccc(/C=N/NC(=O)c3ccccc3O)o2)cc1	n	13	n	n	n	n
S=C(Nc1ccc(Cl)c(Cl)c1)NC1CCCCC1	n	23	n	n	n	n
Cc1ccc(SCC(=O)Nc2ccc(C(=O)Nc3ccc(O)cc3)cc2)cc1	n	19	n	n	n	n
Cc1cccc(/C=N/NC(=O)c2c(-c3ccccc3)noc2C)c1O	n	n	54	n	n	n
CCCCn1c(N)c(N(CCOC)C(=O)CCS(=O)(=O)c2ccc(C)cc2)c(=O)[nH]c1=O	n	x	n	n	x	n
CC(=O)Nc1ccc(S(=O)(=O)c2ccc(N)cc2)cc1	n	n	n	n	n	n
CS(=O)(=O)N(CCc1ccccc1)CC(=O)NCc1ccccc1	n	36	n	n	n	n
Cc1ccc(NC(=O)C(OC(=O)c2cc(C)oc2C)c2ccccc2)cc1 (stereo not drawn)	n	n	n	n	n	n
CC(=O)Nc1cc(-c2cccc(F)c2)cn2c(-c3ccc(F)cc3)cnc12	n	x	n	n	x	n
Cc1ccc(NC(=O)c2ccccc2OCC(=O)c2ccccc2)cc1	n	10	n	n	n	n
O=C(NCCCSc1ccccc1)c1cc(Cl)ccc1O	n	12	n	n	n	n
Cc1cccc(/C=N\NC(=O)c2ccc(Cl)cc2)c1O	n	10	n	n	n	n
COc1cc(OC)cc(C(=O)NC(=S)Nc2ccc3c4c(cccc24)CC3)c1	n	n	n	n	n	n
Cc1onc(-c2c(F)cccc2Cl)c1C(=O)Nc1cc(S(=O)(=O)N2CCCCC2)ccc1O	n	16	n	n	n	n
Cc1ccc(-c2c(C(=O)N/N=C/c3cccc(Cl)c3)nnn2-c2nonc2N)cc1	n	15	n	n	n	n
Cc1ccc(S(=O)(=O)Nc2ccc(-c3nc4ccc(C)cc4s3)cc2)cc1	n	16	n	n	n	n
COC(=O)c1[nH]c2ccc(C)cc2c1NC(=O)C1=COCCO1	n	n	n	n	n	n
CCOC(=O)[C@]12CCCC=C1N(Cc1ccco1)C(=O)[C@H](CC(=O)NCc1ccccc1)C2	n	x	x	n	x	n
O=C(Nc1ccccc1)c1cc(C2CCCCN2S(=O)(=O)c2ccccc2)on1 (stereo not drawn)	n	x	n	n	x	n
O=[N+]([O-])c1ccc(N/N=C/c2c[nH]c3ccccc23)c(S(=O)(=O)Nc2ccc(Cl)cc2)c1	n	513	n	n	n	n
SMILES	iPSC survival up	GRIN3A LBD mod	Cardio protect	FAS TE block	Arrestin-AP2 inh	SENP1 FRET inh
CCC(=O)N1CCCC1(C)C(=O)NCc1ccc(SC)cc1 (stereo not drawn)	n	x	n	n	x	n
CCCNC(=O)C1(C)CCCN(Cc2csc(-c3ccccc3)n2)C1 (stereo not drawn)	n	x	n	n	x	n
COc1cc(/C=C(/C#N)c2ccccc2)ccc1Oc1ccc([N+](=O)[O-])cn1	n	n	n	n	n	n
Cc1c(C(=O)N/N=C/c2ccc(-c3ccccc3[N+](=O)[O-])o2)sc(N)c1C#N	n	n	n	n	n	n
COc1ccccc1CNC(=O)C1(C)CCN1C(=O)C1(c2ccccc2)CC1 (stereo not drawn)	n	x	n	n	x	n
COc1ccc(-c2sc3ccccc3c2-c2cc(OC)ccc2C=O)cc1	n	x	x	n	x	n
O=[N+]([O-])c1ccc(N2CCN(Cc3ccccc3)CC2)s1	n	n	n	n	n	n
Cc1ccccc1/C=N/NC(=O)c1ccc(-n2cnnn2)cc1	n	30	n	n	n	n
O=C1NCCN1c1ccccc1	29	n	n	n	n	n
Cn1c(O)c(N=Nc2ccccc2)c2ccccc21	n	n	n	n	n	n
O=C(CCN1C(=O)NC2(CCCC2)C1=O)Nc1ccc(-c2nc3ccccc3s2)cc1	n	26	n	n	n	n
Oc1[nH]c(=S)sc1C=C1N=c2ccccc2=N1	n	18	n	n	n	n
CC(=O)Nc1ccc(C=NNc2ccc([N+](=O)[O-])cn2)cc1	n	24	n	n	n	n
O=C(NC(c1ccc(Cl)cc1)c1cc(Cl)c2cccnc2c1O)c1cccnc1 (stereo not drawn)	n	n	n	n	n	62
COc1cc(/C=C/c2nc(-c3ccccc3O)n[nH]2)cc(OC)c1OC	n	n	66	n	n	n
CC(=O)Nc1ccc(NC(=O)C(C)OC(=O)c2ccc(S(=O)(=O)N3CCCCC3)cc2)cc1 (stereo not drawn)	n	n	n	n	n	n
O=C(COC(=O)c1ccc2ncsc2c1)NCc1ccccc1Cl	n	n	n	n	n	n
Cc1ccc(NC(=O)CCNC(=O)c2ccccc2Cl)cc1S(=O)(=O)N1CCCCCC1	n	n	n	n	n	n
CC1(C)CC(=O)C2=C(C1)N(CCN1CCOCC1)C1=C(C(=O)CC(C)(C)C1)C2c1ccc(Cl)cc1	n	n	52	n	n	n
Cc1cc(NS(=O)(=O)c2ccc(NC(=O)NC(C)(C(F)(F)F)C(F)(F)F)cc2)no1	n	n	n	n	n	n
CC(C)N1CCC(C)(C(=O)Nc2ccccc2Oc2ccccc2)C1 (stereo not drawn)	n	x	n	n	x	n
N#C/C(=N/Nc1ccc(OC(F)(F)F)cc1)C(N)=S	n	16	n	n	n	n
O=C1Nc2ccccc2C1=NN1CCCCCC1	n	n	n	n	n	n
C=C(C)COc1ccc(-c2[nH]ncc2-c2ccc(Br)cc2)c(O)c1	n	30	n	n	n	n
COc1ccc(C2Nc3ccc4ccccc4c3-c3c2c(=O)oc2ccccc32)cc1 (stereo not drawn)	n	x	n	n	n	n
